MrgX1 allo act: human MrgX1 positive allosteric modulation, primary screen; MrgX1-HEK293, Fluo-4 calcium flux, FDSS; active compounds read high; B-score at 10 µM; AID 588675; Q96LB2; 310,000 compounds, 0.63% hits;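 active means plate-corrected calcium response at least 3 library SD above typical, normal starting fluorescence, not activating the receptor alone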;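 further: compound read alongside a low EC10 to EC30 dose of BAM8-22 agonist; peak minus trough fluorescence over baseline measured at the second addition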
Target sequence (Q96LB2 whole entry, looked up): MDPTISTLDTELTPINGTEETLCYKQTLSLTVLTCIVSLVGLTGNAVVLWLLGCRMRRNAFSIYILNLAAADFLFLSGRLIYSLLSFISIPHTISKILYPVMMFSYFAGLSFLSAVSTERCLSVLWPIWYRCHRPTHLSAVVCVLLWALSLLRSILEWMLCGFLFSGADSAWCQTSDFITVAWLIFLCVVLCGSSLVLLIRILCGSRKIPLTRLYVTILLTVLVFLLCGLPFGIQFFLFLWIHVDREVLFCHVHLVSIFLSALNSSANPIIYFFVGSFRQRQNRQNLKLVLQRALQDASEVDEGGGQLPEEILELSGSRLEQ
RGS4 inh: human RGS4 inhibition | HEK293 M3R/RGS4 inducible, Fluo-4 calcium flux; active compounds read high; triggered by carbachol at its EC20 | B-score at 10 µM | 310,000 compounds, 0.45% hits;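 active means B-score, a plate-corrected calcium signal, over three deviations above library mean, with baseline fluorescence within five deviations of library mean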;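 further: RGS4 expression induced by doxycycline in cells with stable M3 receptor; B-score is computed from the integrated fluorescence ratio over baseline after carbachol; higher B-score means a larger calcium signal and so more RGS4 inhibition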
Target sequence (P49798 whole entry, looked up): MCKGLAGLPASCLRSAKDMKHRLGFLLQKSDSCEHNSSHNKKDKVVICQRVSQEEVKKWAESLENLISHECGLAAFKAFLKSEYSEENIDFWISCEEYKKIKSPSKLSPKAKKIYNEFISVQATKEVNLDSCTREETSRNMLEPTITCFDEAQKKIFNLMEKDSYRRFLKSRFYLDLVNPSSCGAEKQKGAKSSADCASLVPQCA
MrgX1 ag: agonists of human MrgX1 receptor | Q96LB2 | MrgX1-HEK293 cells, Fluo-4 calcium fluorescence, agonist mode; active compounds read high | B-score at 10 µM | 310,000 compounds, 0.44% hits | AID 588627;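 active means calcium response B-score plate-corrected fluorescence ratio at least 3 library SD, with starting fluorescence B-score inside 5 SD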
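Material: HEK293 cells stably expressing human MrgX1 receptor | Quantity: 15,000 cells per well | Times: Cells plated overnight, dye loaded 0.5 h 37 °C, 0.5 h room temperature | Measured by: Kinetic Fluo-4 NW fluorescence of intracellular calcium | Control set: Positive and negative controls per plate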
RGS4 pot: potentiators or activators of RGS4 | HEK293 M3R/inducible RGS4, carbachol calcium flux Fluo4; active compounds read low | B-score at 10 µM | 310,000 compounds, 0.92% hits;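 active means B-score of the integrated calcium signal more than 4 SD below the library mean, with starting fluorescence not abnormally high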;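 further: negative B-score means reduced calcium response which marks RGS4 activation or potentiation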
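test system = M3R-expressing HEK293 line, RGS4 induced by doxycycline | probe or stimulus = carbachol at ECmax as muscarinic agonist stimulus | timing = dye loading 30 min 37 °C, buffer rest 30 min RT | signal = calcium dye Fluo4 fluorescence | evaluation = B score from integrated fluorescence ratio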
MrgX1 antagonist: blocks BAM8-22 activation of human MrgX1 receptor | MRGX1-HEK293 calcium flux, Fluo-4, BAM8-22 antagonism; active compounds read low | B-score at 10 µM | 310,000 compounds, 1.3% hits | AID 588676;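 active means calcium-response B-score plate-corrected more than 3 library SD below zero, starting fluorescence within 5 deviations, no agonist response on first addition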;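 further: peak minus trough fluorescence over baseline after final BAM8-22 challenge near maximal dose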
MrgX1 ant reconf: reconfirmed antagonist of human MrgX1 receptor signaling; shares compounds with MrgX1 antagonist; MrgX1-HEK293, BAM8-22 calcium flux, Fluo-4; active compounds read low; remaining BAM8-22 calcium response % of control (active compounds read low), % at 10 µM; 2,300 compounds, 19% hits; AID 602420;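 active means remaining agonist calcium response no higher than 100% minus 3 SD of agonist-only control wells, with starting fluorescence near control levels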;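 further: agonist BAM8-22 given at a near maximal EC90 to ECmax level; peak minus minimum fluorescence divided by baseline after agonist addition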
HEK293 Ca flux: MrgX1 antagonist counter-screen hit in parental HEK293 cells; AID 624111; shares compounds with MrgX1 antagonist; fluorescence ratio F(max-min)/F0 at 10 µM; Fluo-4 calcium fluorescence, FDSS; 4,000 compounds, 2% hits;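 active means duplicate-averaged calcium fluorescence ratio at least three times the standard deviation of buffer wells, a nonspecific response in parental cells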
HEK293 Ca counter: counter-screen for MrgX1 allosteric activators: effect in parental HEK293 cells; 4,000 compounds, 0.4% hits; parental HEK293 calcium flux, Fluo-4 fluorescence ratio; active compounds read high; shares compounds with MrgX1 antagonist; fluorescence ratio F(max-min)/F0 at 10 µM;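 active means calcium fluorescence ratio, averaged over duplicates, at least 3 SD of the buffer-well ratio, meaning a nonspecific response in receptor-free cells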;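 further: untransfected parental HEK293 lacking MrgX1 used as counterscreen for MrgX1 allosteric activators; fluorescence change taken during the second addition on a kinetic imager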
HEK293 Ca cntr2: activity in parental HEK293 cells lacking MrgX1 receptor. 4,000 compounds, 8.7% hits. fluorescence ratio F(max-min)/F0 at 10 µM. AID 624115. Fluo-4 calcium fluorescence (FDSS); active compounds read high. shares compounds with MrgX1 antagonist;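 active means calcium fluorescence ratio at least three times the spread of buffer wells, meaning a non-specific response in parental cells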
The depositor's hits bear a star. Rows were chosen to be rich in hits. Some 3.5% of all compounds tested hit in one or more screens of this group.

Results for Cc1cc(-c2ccccc2)[nH]c(=O)c1S(=O)(=O)c1ccc(Cl)cc1 ?
MrgX1 allo act: inactive; RGS4 inh: inactive; MrgX1 ag: inactive; RGS4 pot: inactive; MrgX1 antagonist: -8.96*; MrgX1 ant reconf: inactive; HEK293 Ca flux: inactive; HEK293 Ca counter: inactive; HEK293 Ca cntr2: inactive

How did COc1ccc(-n2nc3c(c2NC(=O)c2ccc4c(c2)OCO4)CS(=O)(=O)C3)cc1 do in these assays?
MrgX1 allo act: inactive; RGS4 inh: inactive; MrgX1 ag: inactive; RGS4 pot: inactive; MrgX1 antagonist: inactive

Results for O=C(Nc1ccc(S(=O)(=O)Nc2ncccn2)cc1)c1ccc2ncsc2c1 ?
MrgX1 allo act: inactive; RGS4 inh: inactive; MrgX1 ag: inactive; RGS4 pot: inactive; MrgX1 antagonist: -5.04*; MrgX1 ant reconf: 72.6%*; HEK293 Ca flux: inactive; HEK293 Ca counter: inactive; HEK293 Ca cntr2: inactive

How did COc1ccc(-c2csc(NC(=O)c3nc(-c4ccccc4)oc3C)n2)cc1 do in these assays?
MrgX1 allo act: inactive; RGS4 inh: inactive; MrgX1 ag: inactive; RGS4 pot: inactive; MrgX1 antagonist: inactive

How did O=C(COc1ccc(Br)cc1)Nc1ccc(C(=O)Nc2ccccc2C(=O)O)cc1 do in these assays?
MrgX1 allo act: inactive; RGS4 inh: inactive; MrgX1 ag: inactive; RGS4 pot: inactive; MrgX1 antagonist: -7.13*; MrgX1 ant reconf: inactive; HEK293 Ca flux: inactive; HEK293 Ca counter: inactive; HEK293 Ca cntr2: inactive

What do the screens show for `CN(CC(=O)c1c(N)n(C)c(=O)n(C)c1=O)c1ccccc1`?
MrgX1 allo act: inactive; RGS4 inh: inactive; MrgX1 ag: inactive; RGS4 pot: inactive; MrgX1 antagonist: -5.77*; MrgX1 ant reconf: 72.3%*; HEK293 Ca flux: inactive; HEK293 Ca counter: inactive; HEK293 Ca cntr2: inactive

What do the screens show for `COc1ccc(C2N(c3ccc(F)cc3)C(=O)C3CCCN32)cc1` (stereo not given)?
MrgX1 allo act: inactive; RGS4 inh: inactive; MrgX1 ag: inactive; RGS4 pot: inactive; MrgX1 antagonist: -6.34*; MrgX1 ant reconf: inactive; HEK293 Ca flux: inactive; HEK293 Ca counter: inactive; HEK293 Ca cntr2: inactive

How did Cc1sc(NC(=O)c2ccccc2)c(C(c2ccccn2)N2CCN(CCO)CC2)c1C (stereo not given) do in these assays?
MrgX1 allo act: inactive; RGS4 inh: inactive; MrgX1 ag: inactive; RGS4 pot: inactive; MrgX1 antagonist: -4.52*; MrgX1 ant reconf: inactive; HEK293 Ca flux: inactive; HEK293 Ca counter: inactive; HEK293 Ca cntr2: inactive

How did Cc1ccccc1N/N=C/c1sc(=O)n(Cc2cccc(C(=O)O)c2)c1Cl do in these assays?
MrgX1 allo act: inactive; RGS4 inh: inactive; MrgX1 ag: inactive; RGS4 pot: inactive; MrgX1 antagonist: inactive

Results for COc1ccc(C(=O)/C=C/c2ccc(OCc3ccccc3)cc2)cc1CSCC(=O)O ?
MrgX1 allo act: inactive; RGS4 inh: inactive; MrgX1 ag: inactive; RGS4 pot: inactive; MrgX1 antagonist: inactive

How did CCCOc1ccc(N2C(=O)CC(N(CCc3ccccc3)C(=O)c3ccccc3)C2=O)cc1 (stereo not given) do in these assays?
MrgX1 allo act: inactive; RGS4 inh: inactive; MrgX1 ag: inactive; RGS4 pot: inactive; MrgX1 antagonist: inactive

How did Cc1c(O)ccc2c(CC(=O)N[C@@H](Cc3ccccc3)C(=O)O)cc(=O)oc12 do in these assays?
MrgX1 allo act: inactive; RGS4 inh: inactive; MrgX1 ag: inactive; RGS4 pot: inactive; MrgX1 antagonist: -4.89*; MrgX1 ant reconf: 83.6%*; HEK293 Ca flux: inactive; HEK293 Ca counter: inactive; HEK293 Ca cntr2: inactive

Assay outcomes as filed in PubChem BioAssay.
